For test [1], the target named is T1, Phosphatidylinositol 4,5-bisphosphate 3-kinase catalytic subunit delta isoform (Homo sapiens, UniProt O00329).
T1 sequence (O00329 whole entry): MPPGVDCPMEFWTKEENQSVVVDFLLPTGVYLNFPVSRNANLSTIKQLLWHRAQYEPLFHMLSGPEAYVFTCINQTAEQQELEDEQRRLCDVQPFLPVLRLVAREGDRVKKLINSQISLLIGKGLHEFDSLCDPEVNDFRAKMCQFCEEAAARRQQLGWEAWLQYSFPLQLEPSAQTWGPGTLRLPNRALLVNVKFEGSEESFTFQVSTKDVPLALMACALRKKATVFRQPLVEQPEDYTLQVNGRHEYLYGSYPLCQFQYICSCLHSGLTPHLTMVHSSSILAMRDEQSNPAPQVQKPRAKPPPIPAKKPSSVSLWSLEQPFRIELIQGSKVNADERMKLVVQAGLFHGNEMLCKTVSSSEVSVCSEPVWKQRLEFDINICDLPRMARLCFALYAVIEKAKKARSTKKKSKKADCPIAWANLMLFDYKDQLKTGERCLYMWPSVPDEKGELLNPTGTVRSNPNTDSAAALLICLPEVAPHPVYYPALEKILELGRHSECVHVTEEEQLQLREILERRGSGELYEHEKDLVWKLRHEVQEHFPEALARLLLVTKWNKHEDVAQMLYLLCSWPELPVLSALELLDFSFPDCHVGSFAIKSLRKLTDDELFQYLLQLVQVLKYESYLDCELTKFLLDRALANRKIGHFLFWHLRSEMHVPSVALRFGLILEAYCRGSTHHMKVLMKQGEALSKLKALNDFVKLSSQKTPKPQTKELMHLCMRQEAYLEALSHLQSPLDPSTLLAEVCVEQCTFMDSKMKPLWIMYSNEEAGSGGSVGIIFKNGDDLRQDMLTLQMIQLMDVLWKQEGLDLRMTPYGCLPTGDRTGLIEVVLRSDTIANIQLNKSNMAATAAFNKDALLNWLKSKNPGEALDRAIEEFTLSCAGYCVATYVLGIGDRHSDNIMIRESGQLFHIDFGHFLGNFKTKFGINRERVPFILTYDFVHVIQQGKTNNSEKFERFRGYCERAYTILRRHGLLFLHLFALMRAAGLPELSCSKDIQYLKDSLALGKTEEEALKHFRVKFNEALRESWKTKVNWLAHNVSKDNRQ
In words: Inhibition of recombinant PI3K p110delta using L-alpha-phosphatidylinositol as substrate and [gamma33P]ATP after 60 mins by thin layer chromatographic technique. An outline of the steps: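 In-house recombinant class Ia PI3K isoform (0.1 µg) with L-α-phosphatidylinositol substrate in lipid kinase buffer (Tris–HCl pH 7.4, NaCl, EDTA), 1% DMSO final. Started with ATP mix (5 mM MgCl₂, 100 µM ATP plus [γ-³³P]ATP), 1 h at room temperature, stopped with 1 M HCl. Lipids extracted in two steps, separated by TLC, read by phosphorimager. Nine inhibitor concentrations; IC50 averaged over two experiments.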

In test [2] the target is Dual specificity mitogen-activated protein kinase kinase 1 (Homo sapiens) (UniProt Q02750). In words: Inhibition of MKK1 assessed as residual activity at 10 uM.
Test [3] concerns the target Mitogen-activated protein kinase 14 (Homo sapiens) (UniProt Q16539). In words: Inhibition of p38alpha assessed as residual activity at 1 uM.
Test [4] is described as follows: Selectivity ratio of IC50 for PI3K p110beta to IC50 for PI3K p110alpha.
The target of test [5] is Phosphatidylinositol 4,5-bisphosphate 3-kinase catalytic subunit gamma isoform (Homo sapiens, UniProt P48736). In words: Inhibition of PI3K p110gamma. The method in brief:
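Recombinant PI3K isoform made in-house, mixed with phosphatidylinositol substrate and inhibitor in 1% DMSO. Lipid kinase buffer (2× stock: 40 mM Tris-HCl pH 7.4, 200 mM NaCl, 1 mM EDTA). Started with ATP/MgCl₂ (5 mM)/[γ-³³P]ATP mix, 1 h at room temperature, stopped with 1 M HCl. Lipids extracted, separated by TLC and read by phosphorimager. Nine concentrations, run twice, IC50s averaged.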

pIC50: −log10 of the molar value.

Sequence of Mitogen-activated protein kinase 14 (Homo sapiens) (Q16539 whole entry): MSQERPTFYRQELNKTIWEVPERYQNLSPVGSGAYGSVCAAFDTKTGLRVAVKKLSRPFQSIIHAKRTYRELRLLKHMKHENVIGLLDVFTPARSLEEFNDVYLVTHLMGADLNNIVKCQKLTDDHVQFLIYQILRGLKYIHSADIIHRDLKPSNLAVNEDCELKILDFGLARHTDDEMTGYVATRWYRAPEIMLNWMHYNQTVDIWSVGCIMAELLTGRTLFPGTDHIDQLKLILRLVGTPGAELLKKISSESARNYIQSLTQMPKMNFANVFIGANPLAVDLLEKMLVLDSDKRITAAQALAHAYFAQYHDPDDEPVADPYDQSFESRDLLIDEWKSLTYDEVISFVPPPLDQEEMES
Sequence of Dual specificity mitogen-activated protein kinase kinase 1 (Homo sapiens) (Q02750 whole entry): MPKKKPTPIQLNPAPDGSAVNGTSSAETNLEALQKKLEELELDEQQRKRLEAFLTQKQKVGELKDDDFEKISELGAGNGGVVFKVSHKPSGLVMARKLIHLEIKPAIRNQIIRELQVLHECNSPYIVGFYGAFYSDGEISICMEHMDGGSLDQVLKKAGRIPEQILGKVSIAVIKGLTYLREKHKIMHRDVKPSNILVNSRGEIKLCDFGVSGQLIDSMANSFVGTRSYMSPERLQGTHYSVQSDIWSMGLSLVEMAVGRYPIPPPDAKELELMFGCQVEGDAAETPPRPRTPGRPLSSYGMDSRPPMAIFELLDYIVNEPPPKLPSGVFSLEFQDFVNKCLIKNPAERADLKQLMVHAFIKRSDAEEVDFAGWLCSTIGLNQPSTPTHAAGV
Sequence of Phosphatidylinositol 4,5-bisphosphate 3-kinase catalytic subunit gamma isoform (P48736 whole entry, canonical isoform): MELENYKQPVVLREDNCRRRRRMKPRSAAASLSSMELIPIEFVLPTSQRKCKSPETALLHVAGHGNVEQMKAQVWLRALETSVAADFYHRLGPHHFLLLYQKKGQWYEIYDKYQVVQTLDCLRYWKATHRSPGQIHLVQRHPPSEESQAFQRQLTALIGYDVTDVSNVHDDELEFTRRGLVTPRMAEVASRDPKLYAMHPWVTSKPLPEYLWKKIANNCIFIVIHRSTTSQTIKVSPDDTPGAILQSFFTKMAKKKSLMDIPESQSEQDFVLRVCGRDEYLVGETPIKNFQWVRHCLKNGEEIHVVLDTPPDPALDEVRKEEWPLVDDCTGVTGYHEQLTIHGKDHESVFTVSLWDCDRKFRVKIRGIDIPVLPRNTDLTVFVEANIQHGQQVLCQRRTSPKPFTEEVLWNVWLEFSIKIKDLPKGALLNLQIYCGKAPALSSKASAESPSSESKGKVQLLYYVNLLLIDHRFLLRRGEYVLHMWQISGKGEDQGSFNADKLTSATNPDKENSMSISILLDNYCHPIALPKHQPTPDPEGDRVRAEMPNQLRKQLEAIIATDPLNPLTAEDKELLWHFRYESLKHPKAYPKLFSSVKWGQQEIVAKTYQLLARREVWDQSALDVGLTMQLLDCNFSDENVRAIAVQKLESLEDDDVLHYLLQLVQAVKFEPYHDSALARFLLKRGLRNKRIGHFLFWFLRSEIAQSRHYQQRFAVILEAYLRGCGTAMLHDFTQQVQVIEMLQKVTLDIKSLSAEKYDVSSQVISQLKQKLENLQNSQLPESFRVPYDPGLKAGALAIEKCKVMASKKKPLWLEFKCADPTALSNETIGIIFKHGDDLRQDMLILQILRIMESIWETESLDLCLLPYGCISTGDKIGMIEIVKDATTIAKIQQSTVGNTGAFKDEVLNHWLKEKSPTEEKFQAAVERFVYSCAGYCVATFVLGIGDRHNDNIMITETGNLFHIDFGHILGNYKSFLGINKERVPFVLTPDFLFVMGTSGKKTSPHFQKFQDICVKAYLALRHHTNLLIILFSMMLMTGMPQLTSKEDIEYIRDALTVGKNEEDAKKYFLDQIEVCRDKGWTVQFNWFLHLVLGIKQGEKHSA

`Cc1ccc([N+](=O)[O-])cc1S(=O)(=O)N(C)/N=C/c1cnn2ccc(C#N)cc12`: the pIC50 (in general, −log10 of the IC50, conventionally taken in molar units) is 7.31 in test [1] and 7.85 in test [5]. The Activity in test [2] is 8%; in test [3], 18%. In addition, in test [4], the Ratio IC50 is 50.

These data come from ChEMBL document CHEMBL1926509, “Discovery of pyrazolo[1,5-a]pyridines as p110α-selective PI3 kinase inhibitors” (Bioorg Med Chem, 2012).
